Laboratory results from ChEMBL document CHEMBL1124357, “The xanthene-9-spiro-4'-piperidine nucleus as a probe for opiate activity” (J Med Chem, 1989).
pIC50: −log10 of the molar value.

Species on record: Cavia porcellus
Experiment: Concentration to produce 50%inhibition of the electrically evoked twitch in guinea pig
Assay type: functional
How it was run: (§1)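 Electrically evoked twitch of guinea pig tissue. IC50, the concentration giving 50% inhibition of the twitch, was calculated by linear regression. Potency was expressed relative to normorphine assayed on the same tissues.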

Compound	pIC50
Oc1ccc2c3c1O[C@H]1[C@@H](O)C=C[C@H]4[C@@H](C2)NCC[C@@]341 [NORMORPHINE]	7.50

Species on record: Cavia porcellus
Experiment: Relative potency to that of normorphine in the electrically stimulated Guinea pig ileum test
Assay type: functional
How it was run: as §1

Compound	Relative potency
CN1CCC2(CC1)c1cccc(O)c1Oc1cccc(F)c12	0.16
CC(=O)Oc1cccc2c1Oc1ccccc1C21CCN(C)CC1	1
CN1CCC2(CC1)c1cccc(O)c1Oc1cccc(Cl)c12	0.031
CN1CCC2(CC1)c1ccccc1Oc1c(N)cccc12	0.055
CC(=O)Nc1cccc2c1Oc1ccccc1C21CCN(C)CC1	0.008
CCC(=O)C(CC(C)N(C)C)(c1ccccc1)c1ccccc1 (stereo not drawn) [METHADONE]	0.91
Cc1cccc2c1C1(CCN(C)CC1)c1cccc(O)c1O2	0.237
c1ccc(NCCN2CCC3(CC2)c2ccccc2Oc2ccccc23)cc1	3.5
COc1cccc2c1C1(CCN(C)CC1)c1cccc(O)c1O2	0.094
CN1CCC2(CC1)c1ccccc1Oc1c(O)cccc12	0.175
CN1CCC2(CC1)c1ccccc1Oc1c(CO)cccc12	0.004
CN1CCC2(CC1)c1ccccc1Oc1c(S)cccc12	0.001
